Laboratory results: ChEMBL document CHEMBL3352785, “Study on one-pot four-component synthesis of 9-aryl-hexahydro-acridine-1,8-diones using SiO2-I as a new heterogeneous catalyst and their anticancer activity” (Bioorg Med Chem Lett, 2014)
In brackets after ≈: the same amount, converted by molar mass.

Assays:
MCF7 = assay: Anticancer activity against human cells MCF7 cells assessed as growth inhibition after 48 hrs by MTT assay; format: functional, cell-based; settings: MCF7, 48 h
Method in brief: (§1)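 Cells grown in MEM with 10% heat-inactivated FBS, penicillin, streptomycin and amphotericin-B at 37 °C, 5% CO2, and trypsinized with TPVG. Seeded at 1 × 10⁴ cells/well and allowed to adhere for 24 h, then exposed to a range of concentrations for 48 h. MTT (2 mg/mL in PBS) added for 3 h, formazan dissolved in isopropanol, A540 read. Growth inhibition calculated as (control − test)/control × 100.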

HepG2 = assay: Anticancer activity against human cells HepG2 cells assessed as growth inhibition after 48 hrs by MTT assay; format: functional, cell-based; settings: HepG2, 48 h; method in brief: as §1

CC1(C)CC(=O)C2=C(C1)NC1=C(C(=O)CC(C)(C)C1)C2c1cccc(C#N)c1
IC50 (MCF7): 4.7 µg/mL (≈ 12.6 µM)
IC50 (HepG2): 1.4 µg/mL (≈ 3.74 µM)

CCOc1cccc(C2C3=C(CC(C)(C)CC3=O)NC3=C2C(=O)CC(C)(C)C3)c1
IC50 (MCF7): 4.5 µg/mL (≈ 11.4 µM)
IC50 (HepG2): 4.8 µg/mL (≈ 12.2 µM)

CC1(C)CC(=O)C2=C(C1)NC1=C(C(=O)CC(C)(C)C1)C2c1ccccc1O
IC50 (MCF7): 5.9 µg/mL (≈ 16.1 µM)
IC50 (HepG2): 2.6 µg/mL (≈ 7.11 µM)

COc1cccc2c1C(=O)c1c(O)c3c(c(O)c1C2=O)C[C@@](O)(C(=O)CO)C[C@@H]3O[C@H]1C[C@H](N)[C@H](O)[C@H](C)O1 [DOXORUBICIN]
IC50 (MCF7): 1.09 µg/mL (≈ 2.01 µM)
IC50 (HepG2): 1.21 µg/mL (≈ 2.23 µM)

CC1(C)CC(=O)C2=C(C1)NC1=C(C(=O)CC(C)(C)C1)C2c1cc(F)ccc1O
IC50 (MCF7): 6.2 µg/mL (≈ 16.2 µM)
IC50 (HepG2): 8.6 µg/mL (≈ 22.4 µM)

COc1ccc(C2C3=C(CC(C)(C)CC3=O)NC3=C2C(=O)CC(C)(C)C3)c(OC)c1
IC50 (MCF7): 5 µg/mL (≈ 12.2 µM)
IC50 (HepG2): 1.6 µg/mL (≈ 3.91 µM)

COc1ccc(C2C3=C(CC(C)(C)CC3=O)NC3=C2C(=O)CC(C)(C)C3)cc1Br
IC50 (MCF7): 5.3 µg/mL (≈ 11.6 µM)
IC50 (HepG2): 2.2 µg/mL (≈ 4.8 µM)

COc1ccc(C2C3=C(CC(C)(C)CC3=O)NC3=C2C(=O)CC(C)(C)C3)cc1
IC50 (MCF7): 9.6 µg/mL (≈ 25.3 µM)
IC50 (HepG2): 8.2 µg/mL (≈ 21.6 µM)
